Measured values collected from several papers.
Protocols differ between the studies behind these lines.
Technique: competition with immobilised ligand
RPS6KA3 C-terminal kinase domain: Ribosomal protein S6 kinase alpha-3, C-terminal kinase domain (RPS6KA3, Homo sapiens, UniProt P51812)
RPS6KA3 N-terminal kinase domain: Ribosomal protein S6 kinase alpha-3, N-terminal kinase domain (RPS6KA3, Homo sapiens, UniProt P51812)

Structure (SMILES) | target | test | conditions | remaining binding
FC(F)(F)Oc1cccc(-c2cnc3ccc(-c4ccncc4)nn23)c1 | RPS6KA3 C-terminal kinase domain | binding | 5 µM | 69%
C[C@@H](c1ccc(-n2cnc3c(N)ncnc32)cc1)N1CCc2nn(C)c(Cc3ccccc3)c2C1=O | RPS6KA3 C-terminal kinase domain | binding | 0.1 µM | 94%
CCCOc1ccc([C@H]2[C@H](C(=O)O)[C@@H](c3ccc4c(c3)OCO4)CN2CC(=O)Nc2c(CC)cccc2CC)cc1 | RPS6KA3 N-terminal kinase domain | cell-free assay | 1 µM | 72%
COc1ncc2cc3ccccc3nc2c1C#N | RPS6KA3 N-terminal kinase domain | cell-free assay | 5 µM | 89%
O=C(Nc1ccc(Oc2ccc(F)cc2)cc1)N1CCc2ncccc2[C@H]1c1ccc(F)cc1 | RPS6KA3 C-terminal kinase domain | cell-free assay | 1 µM | 97%
CNC(=O)[C@@H]1CC[C@@H](n2c(-c3ccc4cnccc4c3)nc3ccc(C(=O)NCc4cccc(C(N)=O)c4)cc32)C1 | RPS6KA3 C-terminal kinase domain | binding | 1 µM | 100%
O=C(NCC1CCOCC1)c1n[nH]cc1NC(=O)c1c(F)cccc1F | RPS6KA3 N-terminal kinase domain | binding | 1 µM | 78%
Cc1cnn2ncc(-c3ccnc(N(C)C)n3)c2c1 | RPS6KA3 C-terminal kinase domain | binding | 1 µM | 100%
COc1cnc(Nc2cccc(S(N)(=O)=O)c2)nc1N1CCN(c2ccccc2)C(=O)C1 | RPS6KA3 C-terminal kinase domain | binding | 1 µM | 97%
C=CC(=O)N1CCC(C(=O)NCC(=O)N2CCN(c3nc(-c4cnc(N)nc4C(F)F)nc(N4CCOCC4)n3)CC2)CC1 | RPS6KA3 N-terminal kinase domain | binding | 1 µM | 85%
O=C1NC(c2ccccn2)Sc2ccccc21 (stereo not shown) | RPS6KA3 N-terminal kinase domain | cell-free assay | 1 µM | 72%
CN(C)c1nccc(-c2cnc3ncccn23)n1 | RPS6KA3 C-terminal kinase domain | binding | 1 µM | 78%
O=C(NCCCN1CCOCC1)c1ccc(Nc2ncc(Cl)c(-c3ccc(Cl)s3)n2)cc1 | RPS6KA3 C-terminal kinase domain | binding | 1 µM | 100%
O=C(Nc1c[nH]nc1C(=O)NC1CCNCC1)c1cc(F)cc(F)c1 | RPS6KA3 C-terminal kinase domain | binding | 1 µM | 100%
CCc1ccccc1C(=O)Nc1n[nH]c2c(C)c(F)c(C3C(C#N)=C(C)N(C)C(C)=C3C#N)cc12 | RPS6KA3 N-terminal kinase domain | cell-free assay | 1 µM | 0.3%
O=C(c1ccc(Nc2nccc(-c3cc4ccccc4s3)n2)cc1)N1CCC(N2CCCC2)CC1 | RPS6KA3 C-terminal kinase domain | binding | 1 µM | 66%
C[C@H]1CCN(c2nccc(-c3cnn4ncccc34)n2)C1 | RPS6KA3 N-terminal kinase domain | binding | 1 µM | 78%

Structure (SMILES) | target | test | conditions | remaining binding
c1cncc(-c2cccc(Nc3nccc(NC4CCCCC4)n3)c2)c1 | RPS6KA3 N-terminal kinase domain | binding | 10 µM | 42%
Cc1c(NC(=O)c2cc(C(N)=O)nc3cc(F)ccc23)c(C(F)(F)F)nn1Cc1ccc(C(C)(C)C)cc1 | RPS6KA3 C-terminal kinase domain | cell-free assay | 1 µM | 100%
O=C(NCCCN1CCOCC1)c1ccc(Nc2nccc(-c3cc4ccccc4s3)n2)cc1 | RPS6KA3 C-terminal kinase domain | binding | 1 µM | 73%
N[C@@H]1CCN(c2nccc(-c3cnn4ncccc34)n2)C1 | RPS6KA3 C-terminal kinase domain | binding | 1 µM | 41%
O=C(c1ccc(Nc2ncc(Cl)c(-c3ccc(Cl)s3)n2)cc1)N1CCC(N2CCCC2)CC1 | RPS6KA3 N-terminal kinase domain | binding | 1 µM | 30%
C[C@@]1(Cc2ccc(C#N)cc2)C(=O)N(c2cc(Cl)cc(Cl)c2)c2ncc(C(=O)NC3(c4nc(C5CCC5)no4)CC3)n21 | RPS6KA3 C-terminal kinase domain | cell-free assay | 1 µM | 100%
COc1ccnn2ncc(-c3ccnc(N(C)C)n3)c12 | RPS6KA3 N-terminal kinase domain | binding | 1 µM | 85%
Nc1ncc2c(n1)-c1c([nH]c3ccc(C#CC4CC4)cc13)CCCC2 | RPS6KA3 N-terminal kinase domain | binding | 1 µM | 73%
CC(C)(C)c1ccc(-c2nc(CBr)nn2-c2cccc(O)c2)cc1 | RPS6KA3 N-terminal kinase domain | cell-free assay | 10 µM | 74%
CCN1CCN(Cc2ccc(C(=O)Nc3ccc(C)c(Oc4ccc5c(c4)CC(=O)N5)c3)cc2C(F)(F)F)CC1 | RPS6KA3 C-terminal kinase domain | binding | 1 µM | 100%
O=C(c1ccc(Nc2ncc(Cl)c(-c3cc4ccccc4s3)n2)cc1)N1CCC(N2CCCC2)CC1 | RPS6KA3 C-terminal kinase domain | binding | 1 µM | 77%
CN(c1ccnc(CNc2nc(Nc3ccc4c(c3)CC(=O)N4)ncc2C(F)(F)F)n1)S(C)(=O)=O | RPS6KA3 N-terminal kinase domain | cell-free assay | 1 µM | 25%
Cc1cnc(Nc2ccc(C(=O)N3CCC(N4CCCC4)CC3)cc2)nc1-c1cc2ccccc2s1 | RPS6KA3 N-terminal kinase domain | binding | 1 µM | 22%
F[C@@H]1CCN(c2nccc(-c3cnn4ncccc34)n2)C1 | RPS6KA3 N-terminal kinase domain | binding | 1 µM | 100%
COc1cnc(Nc2cccc(S(N)(=O)=O)c2)nc1N1CCN(c2ccccc2)CC1 | RPS6KA3 N-terminal kinase domain | binding | 1 µM | 89%
CN(C)c1nccc(-c2cnn3ncccc23)n1 | RPS6KA3 N-terminal kinase domain | binding | 1 µM | 82%
O=S(=O)(NC1CCC(c2cc(F)ccc2F)(S(=O)(=O)c2ccc(Cl)cc2)CC1)C(F)(F)F (stereo not shown) | RPS6KA3 C-terminal kinase domain | cell-free assay | 1 µM | 83%
